Screens as filed in PubChem.
MrgX1 allo act: allosterically activates human MrgX1 receptor signaling. MrgX1-HEK293, Fluo-4 calcium flux, FDSS; hits give high values. Q96LB2. actives 0.63% (n = 310,000). B-score at 10 µM;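 active means plate-corrected calcium response at least 3 library SD above typical, normal starting fluorescence, not activating the receptor alone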;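 further: compound read alongside a low EC10 to EC30 dose of BAM8-22 agonist; peak minus trough fluorescence over baseline measured at the second addition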
Target sequence (Q96LB2 whole entry, looked up): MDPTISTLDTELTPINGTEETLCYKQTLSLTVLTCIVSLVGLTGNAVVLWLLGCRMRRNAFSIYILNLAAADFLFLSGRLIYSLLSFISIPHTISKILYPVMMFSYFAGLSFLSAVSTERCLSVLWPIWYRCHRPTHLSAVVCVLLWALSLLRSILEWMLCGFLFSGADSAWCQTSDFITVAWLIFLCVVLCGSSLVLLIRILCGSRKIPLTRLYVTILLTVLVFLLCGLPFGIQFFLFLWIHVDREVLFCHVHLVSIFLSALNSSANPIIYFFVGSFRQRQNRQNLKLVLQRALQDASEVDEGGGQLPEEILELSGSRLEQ
RGS4 block: human RGS4 inhibition | HEK293 M3R/RGS4 inducible, Fluo-4 calcium flux; hits give high values; triggered by carbachol at its EC20 | B-score at 10 µM | actives 0.45% (n = 310,000) | AID 463165;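 active means B-score, a plate-corrected calcium signal, over three deviations above library mean, with baseline fluorescence within five deviations of library mean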;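 further: RGS4 expression induced by doxycycline in cells with stable M3 receptor; B-score is computed from the integrated fluorescence ratio over baseline after carbachol; higher B-score means a larger calcium signal and so more RGS4 inhibition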
MrgX1 agonist: activates human MrgX1 receptor signaling; Q96LB2; MrgX1-HEK293 cells, Fluo-4 calcium fluorescence, agonist mode; hits give high values; B-score at 10 µM; actives 0.44% (n = 310,000); AID 588627;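 active means calcium response B-score plate-corrected fluorescence ratio at least 3 library SD, with starting fluorescence B-score inside 5 SD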
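System – MrgX1-expressing HEK293 cells · Incubation – cells plated overnight, dye loaded 0.5 h 37 °C, 0.5 h room temperature · Technique – kinetic Fluo-4 NW fluorescence of intracellular calcium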
MrgX1 antag: blocks BAM8-22 activation of human MrgX1 receptor; MRGX1-HEK293 calcium flux, Fluo-4, BAM8-22 antagonism; hits give low values; actives 1.3% (n = 310,000); AID 588676; B-score at 10 µM;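 active means calcium-response B-score plate-corrected more than 3 library SD below zero, starting fluorescence within 5 deviations, no agonist response on first addition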;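 further: peak minus trough fluorescence over baseline after final BAM8-22 challenge near maximal dose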
RGS4 act: RGS4 potentiation or activation | HEK293 M3R/inducible RGS4, carbachol calcium flux Fluo4; hits give low values | actives 0.92% (n = 310,000) | B-score at 10 µM;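 active means B-score of the integrated calcium signal more than 4 SD below the library mean, with starting fluorescence not abnormally high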;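 further: negative B-score means reduced calcium response which marks RGS4 activation or potentiation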
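Reagent: ECmax carbachol challenge; Test system: M3R-expressing HEK293 line, RGS4 induced by doxycycline; Schedule: overnight RGS4 induction, 30 min dye load 37 °C, 20 min compound RT; Detection: calcium dye Fluo4 fluorescence; Read-out: Agonist-evoked peak-minus-minimum fluorescence over baseline, integrated ratio, B score.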
Numbers without * were called inactive; i = inactive; . = not tested or not shown. An excerpt weighted towards active compounds, which were near 3.5% of everything screened.

SMILES	MrgX1 allo act	RGS4 block	MrgX1 agonist	MrgX1 antag	RGS4 act
COc1ccc(CNC(=O)c2ccc(NC(=O)C3=CSCCO3)cc2)cc1	i	i	i	i	i
O=C(/C=C/c1ccccc1)NC(=S)Nc1ccc2c3c(cccc13)CC2	i	i	i	-14*	i
Cc1oc2c(c1C(=O)c1ccc(Cl)cc1)C(=O)C(=O)c1ccccc1-2	.	i	.	.	i
CC(C)N1CC(C(=O)Nc2cc(Cl)cc(Cl)c2)CC1=O (configuration not stated)	i	i	i	i	i
Cc1ccc(Cl)cc1N1CCN(c2cccc[n+]2C)CC1	i	i	i	i	-7.3*
CC(Oc1cccc(Cl)c1)C(=O)Nc1nc(-c2ccccn2)cs1 (configuration not stated)	i	i	i	i	i
Cc1ccc(-c2ccc(/C=C(\C#N)C(=O)Nc3cc(C)nn3-c3ccccc3)o2)cc1	i	i	i	i	-8.6*
Cc1onc(-c2ccc(Cl)cc2Cl)c1-c1csc(COc2ccccc2)n1	i	i	i	i	-7.3*
CCC1CCCCN1CCCNC(=O)CSc1nc2nc(C)c(Cc3ccccc3Cl)c(C)n2n1 (configuration not stated)	i	i	i	i	-7*
Cc1ccc(NC(=O)CN2c3cccc4cccc(c34)S2(=O)=O)cc1S(=O)(=O)N1CCOCC1	i	i	i	i	i
COc1ccc(C(=O)NCCN2CCOCC2)c(OC)c1OC	i	i	i	i	i
O=C(O)c1c2c(nc3ccccc13)/C(=C/c1ccc(OC(F)F)cc1)CCC2	i	i	i	i	i
CC(=O)Nc1ccc(C(=O)N/N=C/c2ccccc2OC(=O)c2ccc(Cl)cc2)cc1	i	i	i	i	-7.3*
CCCCCCSc1cc(-c2nc3cnccn3c2NCc2ccccc2)ccc1OC	i	i	i	i	-9.7*
O=C(NCc1cccs1)C1CCCN1C(=O)Nc1ccc(Cl)cc1 (configuration not stated)	i	i	i	i	i
CC1=NNC(=O)/C1=C\c1cn(-c2ccccc2)nc1-c1cccs1	i	i	i	-6.5*	i
O=C(O)c1ccc(N/N=C/C=C/c2ccc([N+](=O)[O-])o2)cc1	i	i	i	-4.6*	i
CN(/N=C/c1ccc(O)cc1O)c1ncc(C(F)(F)F)cc1Cl	i	i	i	i	i
COc1ccc(OC)c2sc(N(CCCN(C)C)C(=O)c3ccc(S(=O)(=O)N4CCc5ccccc5C4)cc3)nc12	i	i	i	-6.1*	-10*
COc1ccc(C(=O)NCCc2nnc3ccc(SCC(=O)N4CCCC4)nn23)cc1	i	i	i	i	i
Cn1cc([N+](=O)[O-])c(C(=O)Nc2ccn(Cc3c(F)c(F)cc(F)c3F)n2)n1	i	i	i	i	i
COc1cc(N/C=C(\C(C)=O)c2ccccc2)cc(OC)c1	i	.	30*	i	.
COc1cc(OC)cc(C(=O)NNC(=O)NC2CCCCC2)c1	i	i	i	-7*	i
CC(C)CN(C(=O)COC(=O)COc1ccc2ccccc2c1)c1c(N)n(Cc2ccccc2)c(=O)[nH]c1=O	i	i	i	-6.4*	i
Cc1cccc(N(CC(=O)NCc2ccco2)C(=O)CCC(=O)Nc2ccccn2)c1C	i	i	i	i	i
Cc1cc(OCC(=O)NCc2ccccn2)c2c(C)cc(=O)oc2c1	i	i	i	i	i
Fc1ccc(C2CCNCC2COc2ccc3c(c2)OCO3)cc1 (configuration not stated)	i	i	i	i	-8.8*
C/C(=N\NC(=O)COc1ccc(C)cc1[N+](=O)[O-])c1cccs1	i	i	i	-6.5*	i
CC(=O)Nc1cccc(NC(=O)CSc2ncc(C(=O)Nc3ccccc3)c(=O)n2C)c1	i	5.8*	i	i	i
Cc1cc(C(=O)NC(C)C2CCCO2)c(C)o1 (configuration not stated)	i	i	i	i	i
